Measured values reported in ChEMBL document CHEMBL1147285, “A mammalian cell agar-diffusion assay for the detection of toxic compounds” (J Nat Prod, 1989).
Calls of active or inactive are those of the source. No cut-off for these calls is given here. Numbered stars: 1 amine (or outer) side, 2 acyl side, 3 side chain; on linkers, the order of the positions; unused ones are H or OH. Bridge positions count the residues as written; N and C are the ends. Square brackets hold non-standard residues; d marks the D form. Peptide text beside a SMILES is read from it. I, II: the chains in the order shown. Actinocin(1to9) = Cc1c2oc3c(C)ccc(C(=O)[*:2])c3nc-2c(C(=O)[*:1])c(N)c1=O; NMeV = CN[C@H](C(=O)O)C(C)C; Sar = CNCC(=O)O

Key:
[1] = tested on: HT-29; test: Antiproliferative activity against human HT-29 cells after 96 hrs by MTT assay; assay type: functional, cell-based; details: HT-29, 96 h
[2] = tested on: P388; test: Antiproliferative activity against mouse P388 cells at 0.01 ug after 48 hrs by two-layer agar-diffusion method; assay type: functional; details: for zone of inhibition at 0.01 µg/disc: read-out: IZ
Procedure, shortened: (§1)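 Compound (0.01-10 µg) spotted on Si gel pieces, air-dried, placed face down on 1.5% Noble agar in PBS-growth medium (20:80) for 60 min diffusion. After removal, cells (2 X 10^6/ml) in 0.3% low-temperature agarose overlaid; 48 h incubation. Cytotoxic zones shown by MTT (5 mg/ml in growth medium) over agarose; absence of zone scored as not detected.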

[3] = tested on: P388; test: Antiproliferative activity against mouse P388 cells at 1 ug after 48 hrs by two-layer agar-diffusion method; assay type: functional; details: read-out: IZ; procedure, shortened: as §1
[4] = tested on: P388; test: Antiproliferative activity against mouse P388 cells at 0.1 ug after 48 hrs by two-layer agar-diffusion method; assay type: functional; details: for zone of inhibition at 0.1 µg/disc: read-out: IZ; procedure, shortened: as §1
[5] = tested on: HT-29; test: Antiproliferative activity against human HT-29 cells at 1 ug after 48 hrs by two-layer agar-diffusion method; assay type: functional; details: for zone of inhibition at 1 µg/disc: read-out: IZ; procedure, shortened: as §1
[6] = tested on: P388; test: Antiproliferative activity against mouse P388 cells after 48 hrs by MTT assay; assay type: functional, cell-based; details: P388, 48 h
Procedure, shortened: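 Uncloned P-388 in RPMI 1640 + 10% horse serum, gentamicin 50 µg/ml; 200-µl cultures at 1 X 10' cells/ml with or without drug, 48 h exposure. MTT (5 mg/ml in medium, 75 µl) added for 90 min, formazan read at 570 nm; absorbance normalized to untreated wells; IC50 by linear regression of logit-transformed data.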

[7] = tested on: HT-29; test: Antiproliferative activity against human HT-29 cells at 0.01 ug after 48 hrs by two-layer agar-diffusion method; assay type: functional; details: for zone of inhibition at 0.01 µg/disc: read-out: IZ; procedure, shortened: as §1
[8] = tested on: HT-29; test: Antiproliferative activity against human HT-29 cells at 0.1 ug after 48 hrs by two-layer agar-diffusion method; assay type: functional; details: for zone of inhibition at 0.1 µg/disc: read-out: IZ; procedure, shortened: as §1
[9] = tested on: HT-29; test: Antiproliferative activity against human HT-29 cells at 10 ug after 48 hrs by two-layer agar-diffusion method; assay type: functional, cell-based; procedure, shortened: as §1
[10] = tested on: HT-29; test: Antiproliferative activity against human HT-29 cells at 5 ug after 48 hrs by two-layer agar-diffusion method; assay type: functional; details: read-out: IZ; procedure, shortened: as §1
[11] = tested on: P388; test: Antiproliferative activity against mouse P388 cells at 5 ug after 48 hrs by two-layer agar-diffusion method; assay type: functional; details: read-out: IZ; procedure, shortened: as §1

Compound | IC50 [1] | Activity [2] | zone of inhibition at 1 µg/disc [3] [mm] | zone of inhibition at 0.1 µg/disc [4] [mm] | Activity [5] | IC50 [6] | Activity [7] | Activity [8] | Activity [9] | zone of inhibition at 1 µg/disc [5] [mm] | zone of inhibition at 0.01 µg/disc [2] [mm] | zone of inhibition at 0.01 µg/disc [7] [mm] | zone of inhibition at 0.1 µg/disc [8] [mm] | zone of inhibition at 5 µg/disc [10] [mm] | zone of inhibition at 5 µg/disc [11] [mm] | Activity [4]
COc1cc(NS(C)(=O)=O)ccc1Nc1c2ccccc2nc2ccccc12 [AMSACRINE] | 559 nM | inactive | 20 | 10 | inactive | 229 nM | inactive | inactive | inactive |  |  |  |  |  |  | 
Nc1ncn([C@@H]2O[C@H](CO)[C@@H](O)[C@H]2O)c(=O)n1 [AZACITIDINE] | 3800 nM | inactive | 30 | 12.5 |  | 5000 nM | inactive | inactive |  | 20 |  |  |  |  |  | 
COc1cc2c(c(OC)c1OC)-c1ccc(OC)c(=O)cc1[C@@H](NC(C)=O)CC2 [COLCHICINE] |  |  | > 40 | 40 |  | 24 nM |  |  |  | > 40 | 17.5 | 25 | 40 |  |  | 
C=C1C(=O)O[C@H]2C[C@@H]1C(OC(C)=O)C/C(C)=C/CC/C(C)=C/CC[C@@]2(C)O (stereo partly drawn) [CRASSIN ACETATE] | 0.26 µg/mL |  | 9 |  |  | 1 µg/mL |  |  |  |  |  |  |  | 17 | 20 | 
Nc1ccn([C@@H]2O[C@H](CO)[C@@H](O)[C@@H]2O)c(=O)n1 [CYTARABINE] | 66 nM |  | > 40 | 20 | inactive | 1230 nM | inactive | inactive | inactive |  | 10 |  |  |  |  | 
Cc1c2oc3c(C)ccc(C(=O)N[C@@H]4C(=O)N[C@H](C(C)C)C(=O)N5CCC[C@H]5C(=O)N(C)CC(=O)N(C)[C@@H](C(C)C)C(=O)O[C@@H]4C)c3nc-2c(C(=O)N[C@@H]2C(=O)N[C@H](C(C)C)C(=O)N3CCC[C@H]3C(=O)N(C)CC(=O)N(C)[C@@H](C(C)C)C(=O)O[C@@H]2C)c(N)c1=O [DACTINOMYCIN] (I: T[dV]P[Sar][NMeV] / II: T[dV]P[Sar][NMeV]; ester I:1-I:C, II:1-II:C; linker I:N-II:N via Actinocin(1to9)) | 223 nM | inactive | 5 |  | inactive | 0.2 nM | inactive | inactive | inactive |  |  |  |  |  |  | inactive
COc1cccc2c1C(=O)c1c(O)c3c(c(O)c1C2=O)C[C@@](O)(C(C)=O)C[C@@H]3O[C@H]1C[C@H](N)[C@H](O)[C@H](C)O1 [DAUNORUBICIN] | 133 nM |  | 20 | 12.5 |  | 28 nM | inactive | inactive |  | 5 | 10 |  |  |  |  | 
COc1cccc2c1C(=O)c1c(O)c3c(c(O)c1C2=O)C[C@@](O)(C(=O)CO)C[C@@H]3O[C@H]1C[C@H](N)[C@H](O)[C@H](C)O1 [DOXORUBICIN] | 37 nM |  | 25 | 17.5 |  | 74 nM | inactive | inactive |  | 5 | 5 |  |  |  |  | 
CC[C@H]1CN2CCc3cc(OC)c(OC)cc3[C@@H]2C[C@@H]1C[C@H]1NCCc2cc(OC)c(OC)cc21 [EMETINE] | 33 nM |  | > 40 | 40 |  | 7 nM | inactive |  |  | 35 | 20 |  | 25 |  |  | 
O=c1[nH]cc(F)c(=O)[nH]1 [FLUOROURACIL] | 690 nM | inactive | > 40 | 15 | inactive | 609 nM | inactive | inactive | inactive |  |  |  |  |  |  | 
CN(Cc1cnc2nc(N)nc(N)c2n1)c1ccc(C(=O)N[C@@H](CCC(=O)O)C(=O)O)cc1 [METHOTREXATE] | 4400 nM | inactive | 40 | 27.5 | inactive | 66 nM | inactive | inactive | inactive |  |  |  |  |  |  | 
CO[C@@]12[C@H](COC(N)=O)C3=C(C(=O)C(C)=C(N)C3=O)N1C[C@@H]1N[C@@H]12 [MITOMYCIN] | 99 nM | inactive | 25 | 5 |  | 3000 nM | inactive | inactive |  | 10 |  |  |  |  |  | 
CO[C@H](C(=O)[C@@H](O)[C@@H](C)O)[C@@H]1Cc2cc3cc(O[C@H]4C[C@@H](O[C@@H]5C[C@@H](O)[C@H](O)[C@@H](C)O5)[C@H](O)[C@@H](C)O4)c(C)c(O)c3c(O)c2C(=O)[C@H]1O[C@H]1C[C@@H](O[C@@H]2C[C@@H](O)[C@@H](O[C@@H]3C[C@](C)(O)[C@H](O)[C@@H](C)O3)[C@@H](C)O2)[C@H](O)[C@@H](C)O1 [PLICAMYCIN] | 33 nM | inactive | 30 | 15 |  | 111 nM | inactive |  |  | 25 |  |  | 15 |  |  | 
COc1cc([C@@H]2c3cc4c(cc3[C@H](O)[C@H]3COC(=O)[C@H]23)OCO4)cc(OC)c1OC [PODOFILOX] | 11 nM |  | 40 | 32.5 |  | 5.9 nM |  |  |  | > 40 | 12.5 | 25 | > 40 |  |  | 
Nc1nc2[nH]cnc2c(=S)[nH]1 [THIOGUANINE] | 1240 nM |  | > 40 | > 40 | inactive | 300 nM | inactive | inactive | inactive |  | > 40 |  |  |  |  | 
CC[C@]1(O)C[C@@H]2CN(CCc3c([nH]c4ccccc34)[C@@](C(=O)OC)(c3cc4c(cc3OC)N(C)[C@H]3[C@@](O)(C(=O)OC)[C@H](OC(C)=O)[C@]5(CC)C=CCN6CC[C@]43[C@@H]65)C2)C1 [VINBLASTINE] | 4 nM |  | > 40 | 32.5 |  | 0.7 nM |  |  |  | 40 | 12.5 | 10 | 25 |  |  | 
CC[C@]1(O)C[C@H]2CN(CCc3c([nH]c4ccccc34)[C@@](C(=O)OC)(c3cc4c(cc3OC)N(C=O)[C@H]3[C@@](O)(C(=O)OC)[C@H](OC(C)=O)[C@]5(CC)C=CCN6CC[C@]43[C@@H]65)C2)C1 [VINCRISTINE] | 7 nM |  | > 40 | 32.5 |  | 1.2 nM | inactive |  |  | 30 | 12.5 |  | 15 |  |  | 
